Experimental data from ChEMBL document CHEMBL1131139, “Synthesis and antibacterial activity of ketolides (6-O-methyl-3-oxoerythromycin derivatives): a new class of antibacterials highly potent against macrolide-resistant and -susceptible respiratory pathogens” (1998).
In brackets after ≈: the same amount, converted by molar mass.

Columns and labels:
Format in all cases: functional
Staphylococcus aureus [1] = assay: In vitro inhibitory activity against Staphylococcus aureus (011UC4)
How it was run: (§1)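 Two-fold agar dilution on Mueller-Hinton agar (pH 7.4). Inoculum from overnight plate cultures suspended in Mueller-Hinton broth, adjusted to 10^9 CFU/mL, diluted 1:200 and spotted by multipoint inoculator at about 10^4 CFU/spot. Plates incubated 37 °C for 20 h. MIC taken as lowest concentration with no visible growth.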

Streptococcus pyogenes = assay: In vitro inhibitory activity against Streptococcus pyogenes (02A1UC1); how it was run: as §1
Haemophilus influenzae [2] = assay: In vitro inhibitory activity against Haemophilus influenzae (351HT3); how it was run: as §1
Escherichia coli = assay: In vitro inhibitory activity against Escherichia coli (250 UC5); how it was run: as §1
Staphylococcus aureus [3] = assay: In vitro inhibitory activity against Staphylococcus aureus (EryRi 011GO25i); how it was run: as §1
Streptococcus pneumoniae [4] = assay: In vitro inhibitory activity against Streptococcus pneumoniae (EryRi 030SJ5i); how it was run: as §1
Staphylococcus aureus [5] = assay: In vitro inhibitory activity against Staphylococcus aureus (EryRc 011CB20); how it was run: as §1
[6] = test system: Staphylococcus epidermidis; assay: In vitro inhibitory activity against Staphylococcus epidermidis (EryRi 012GO11i); how it was run: as §1
Streptococcus pneumoniae [7] = assay: In vitro inhibitory activity against Streptococcus pneumoniae (EryRc 030SJ1); how it was run: as §1
Streptococcus pneumoniae [8] = assay: In vitro inhibitory activity against Streptococcus pneumoniae (032UC1); how it was run: as §1
Haemophilus influenzae [9] = assay: In vitro inhibitory activity against Haemophilus influenzae (351CB12); how it was run: as §1

Row | Compound | MIC (Staphylococcus aureus [1]) [µg/mL] | MIC (Streptococcus pyogenes) [µg/mL] | MIC (Haemophilus influenzae [2]) [µg/mL] | MIC (Escherichia coli) [µg/mL] | MIC (Staphylococcus aureus [3]) [µg/mL] | MIC (Streptococcus pneumoniae [4]) [µg/mL] | MIC (Staphylococcus aureus [5]) [µg/mL] | MIC [6] [µg/mL] | MIC (Streptococcus pneumoniae [7]) [µg/mL] | MIC (Streptococcus pneumoniae [8]) [µg/mL] | MIC (Haemophilus influenzae [9]) [µg/mL]
1 | CC[C@H]1OC(=O)[C@H](C)C(=O)[C@H](C)[C@@H](O[C@@H]2O[C@H](C)C[C@H](N(C)C)[C@H]2O)[C@](C)(OC)C[C@@H](C)C2=NCCN3C(=O)O[C@@]1(C)[C@H]3[C@H]2C | 0.3 (≈ 0.47 µM) | 0.08 (≈ 0.125 µM) | 5 (≈ 7.84 µM) | 40 (≈ 62.7 µM) | 0.6 (≈ 0.941 µM) | 40 (≈ 62.7 µM) | 40 (≈ 62.7 µM) | 0.3 (≈ 0.47 µM) | 40 (≈ 62.7 µM) | 0.02 (≈ 0.0314 µM) | 5 (≈ 7.84 µM)
2 | CC[C@H]1OC(=O)[C@H](C)[C@@]2(O)O[C@@](C)(C[C@@H](C)/C(=N\O)[C@H](C)[C@@H](O)[C@]1(C)O)[C@H](O[C@@H]1O[C@H](C)C[C@H](N(C)C)[C@H]1O)[C@H]2C | 40 (≈ 67.9 µM) | 40 (≈ 67.9 µM) | 10 (≈ 17 µM) | 40 (≈ 67.9 µM) | 40 (≈ 67.9 µM) | 40 (≈ 67.9 µM) | 40 (≈ 67.9 µM) | 40 (≈ 67.9 µM) | 40 (≈ 67.9 µM) | 40 (≈ 67.9 µM) | 10 (≈ 17 µM)
3 | CC[C@H]1OC(=O)[C@H](C)C(=O)[C@H](C)[C@@H](O[C@@H]2O[C@H](C)C[C@H](N(C)C)[C@H]2O)[C@](C)(OC)C[C@@H](C)C(=O)[C@H](C)[C@@H](O)[C@]1(C)O | 0.3 (≈ 0.51 µM) | 0.6 (≈ 1.02 µM) | 20 (≈ 34 µM) | 40 (≈ 68.1 µM) | 40 (≈ 68.1 µM) | 40 (≈ 68.1 µM) | 40 (≈ 68.1 µM) | 5 (≈ 8.51 µM) | 40 (≈ 68.1 µM) | 0.15 (≈ 0.255 µM) | 20 (≈ 34 µM)
4 | CC[C@H]1OC(=O)[C@H](C)C(=O)[C@H](C)[C@@H](O[C@@H]2O[C@H](C)C[C@H](N(C)C)[C@H]2O)[C@](C)(OC)C[C@@H](C)C(=O)[C@H](C)[C@H]2N(NCCCc3ccccc3)C(=O)O[C@]12C | 0.08 (≈ 0.107 µM) | 0.02 (≈ 0.0268 µM) | 1.2 (≈ 1.61 µM) | 40 (≈ 53.6 µM) | 0.15 (≈ 0.201 µM) | 0.15 (≈ 0.201 µM) | 40 (≈ 53.6 µM) | 0.15 (≈ 0.201 µM) | 5 (≈ 6.7 µM) | 0.02 (≈ 0.0268 µM) | 1.2 (≈ 1.61 µM)
5 | CC[C@H]1OC(=O)[C@H](C)C(=O)[C@H](C)[C@@H](O[C@@H]2O[C@H](C)C[C@H](N(C)C)[C@H]2O)[C@](C)(OC)C[C@@H](C)/C(=N\OCc2ccccc2)[C@H](C)[C@@H](O)[C@]1(C)O | 2.5 (≈ 3.61 µM) | 0.6 (≈ 0.866 µM) | 40 (≈ 57.7 µM) | 40 (≈ 57.7 µM) | 40 (≈ 57.7 µM) | 40 (≈ 57.7 µM) | 40 (≈ 57.7 µM) | 40 (≈ 57.7 µM) | 40 (≈ 57.7 µM) | 0.3 (≈ 0.433 µM) | 40 (≈ 57.7 µM)
6 | CC[C@H]1OC(=O)[C@H](C)C(=O)[C@H](C)[C@@H](O[C@@H]2O[C@H](C)C[C@H](N(C)C)[C@H]2O)[C@](C)(OC)C[C@@H](C)/C(=N\OCCN2CCCC2)[C@H](C)[C@@H](O)[C@]1(C)O | 0.6 (≈ 0.857 µM) | 0.15 (≈ 0.214 µM) | 40 (≈ 57.1 µM) | 40 (≈ 57.1 µM) | 2.5 (≈ 3.57 µM) | 40 (≈ 57.1 µM) | 40 (≈ 57.1 µM) | 0.6 (≈ 0.857 µM) | 20 (≈ 28.6 µM) | 20 (≈ 28.6 µM) | 20 (≈ 28.6 µM)
7 | CC[C@H]1OC(=O)[C@H](C)C(=O)[C@H](C)[C@@H](O[C@@H]2O[C@H](C)C[C@H](N(C)C)[C@H]2O)[C@](C)(OC)C[C@@H](C)/C(=N\OC[C@@H](N)C(=O)OC)[C@H](C)[C@@H](O)[C@]1(C)O | 1.2 (≈ 1.7 µM) | 0.6 (≈ 0.852 µM) | 40 (≈ 56.8 µM) | 40 (≈ 56.8 µM) | 10 (≈ 14.2 µM) | 20 (≈ 28.4 µM) | 40 (≈ 56.8 µM) | 2.5 (≈ 3.55 µM) | 40 (≈ 56.8 µM) | 0.6 (≈ 0.852 µM) | 40 (≈ 56.8 µM)
8 | CC[C@H]1OC(=O)[C@H](C)C(=O)[C@H](C)[C@@H](O[C@@H]2O[C@H](C)C[C@H](N(C)C)[C@H]2O)[C@](C)(OC)C[C@@H](C)C(=O)[C@H](C)[C@H]2N(CCCc3ccccc3)C(=O)O[C@]12C | 1.2 (≈ 1.64 µM) | 0.15 (≈ 0.205 µM) | 40 (≈ 54.7 µM) | 40 (≈ 54.7 µM) | 2.5 (≈ 3.42 µM) | 20 (≈ 27.4 µM) | 40 (≈ 54.7 µM) | 1.2 (≈ 1.64 µM) | 40 (≈ 54.7 µM) | 0.3 (≈ 0.41 µM) | 10 (≈ 13.7 µM)
9 | CC[C@H]1OC(=O)[C@H](C)C(=O)[C@H](C)[C@@H](O[C@@H]2O[C@H](C)C[C@H](N(C)C)[C@H]2O)[C@](C)(OC)C[C@@H](C)/C(=N\O[C@@H]2CCCNC2)[C@H](C)[C@@H](O)[C@]1(C)O | 0.15 (≈ 0.219 µM) | 0.04 (≈ 0.0583 µM) | 2.5 (≈ 3.64 µM) | 40 (≈ 58.3 µM) | 2.5 (≈ 3.64 µM) | 0.3 (≈ 0.437 µM) | 40 (≈ 58.3 µM) | 0.6 (≈ 0.875 µM) | 0.3 (≈ 0.437 µM) | 0.08 (≈ 0.117 µM) | 0.6 (≈ 0.875 µM)
10 | CCCCCCCCCCN1CCCC(O/N=C2\[C@H](C)C[C@@](C)(OC)[C@H](O[C@@H]3O[C@H](C)C[C@H](N(C)C)[C@H]3O)[C@@H](C)C(=O)[C@@H](C)C(=O)O[C@H](CC)[C@@](C)(O)[C@H](O)[C@H]2C)C1 (stereo not given in full) | 0.6 (≈ 0.726 µM) | 0.08 (≈ 0.0968 µM) | 20 (≈ 24.2 µM) | 40 (≈ 48.4 µM) | 0.6 (≈ 0.726 µM) | 0.3 (≈ 0.363 µM) | 10 (≈ 12.1 µM) | 0.6 (≈ 0.726 µM) | 1.2 (≈ 1.45 µM) | 0.08 (≈ 0.0968 µM) | 5 (≈ 6.05 µM)
